From ChEMBL document CHEMBL1129377, “Synthesis, structure-activity relationships, and the effect of polyethylene glycol on inhibitors of phosphatidylinositol-specific phospholipase C from Bacillus cereus” (J Med Chem, 1996)

Experiments:
[1] = Inhibition of Phosphoinositide specific phospholipase C (PI-PLC) from Bacillus cereus on the internal face of the cell membrane.
Summary of the method: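 Single-phase aqueous assay: recombinant B. cereus PI-PLC, final 5 nM, with 0.25 mM NPIP in 100 mM HEPES, 1 mM EDTA, pH 7, 0.008% PEG-8000, 25 °C. Inhibitor kept at least tenfold below cmc and added before substrate and enzyme. Initial rates at 399 nm over 4 min. IC50 is the mean of two experiments. Ki came from varying NPIP 0.1-0.5 mM at two inhibitor levels, fitted to competitive inhibition.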

Bacillus cereus [2] = experiment: Compound was tested for the inhibition of Phosphoinositide specific phospholipase C (PI-PLC) in the presence of buffer at concentration of 40.0 mM; parameters: scale not given: the % may be the effect or the level left
Summary of the method: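 Recombinant B. cereus PI-PLC, final 5 nM, with 0.25 mM NPIP (D-enantiomer) in 100 mM HEPES, 1 mM EDTA, pH 7, no PEG-600, 25 °C. Inhibitor added a few minutes before substrate and enzyme. Activity normalized to uninhibited control; mean of at least two separate experiments.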

Bacillus cereus [3] = experiment: Compound was tested for the inhibition of Phosphatidylinositol-Specific Phospholipase C (PI-PLC) in the presence of PEG-600 at concentration of 40.0 mM; parameters: scale not given: the % may be the effect or the level left
Summary of the method: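 Recombinant B. cereus PI-PLC (E. coli periplasmic prep), final 5 nM, with 0.25 mM NPIP (D-enantiomer) in 90% crystallization precipitant solution (33% PEG-600, 0.16 M trisodium citrate-HCl pH 7.35, 46 mM HEPES pH 7), 25 °C. Inhibitor preincubated a few minutes before substrate and enzyme. p-Nitrophenolate followed at 399 nm for 4 min; activity normalized to uninhibited control.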

| IC50 [1] [µM] | Structure (SMILES) | other results |
| --- | --- | --- |
| 43 | O=P(O)(O)OC1C(O)C(O)C(O)C(O)C1O (stereo in doubt; form 1) [listing 1 of 2 here] |  |
| 410000 | O[C@H]1[C@H](O)[C@@H](O)[C@H](O)[C@@H](O)[C@@H]1O [SCYLLITOL] |  |
| 187 | CCCCCC(=O)OCC(COP(=O)(O)O)OC(=O)CCCCC (stereo not drawn) |  |
| 60 | CCCCCCOCC(CCP(=O)(O)O)OCCCCCC (stereo not drawn) |  |
| 10000 | O[C@H]1[C@H](O)[C@@H](O)[C@H](O)[C@@H](O)[C@H]1O [INOSITOL] | Activity (Bacillus cereus [2]): 18%; Activity (Bacillus cereus [3]; 40.0 mM): 22% |
| 118 | CCCCCC(=O)OCC(COP(=O)(O)OC)OC(=O)CCCCC (stereo not drawn) |  |
| 23 | CCCCCCOCC(CCP(=O)(O)OC)OCCCCCC (stereo not drawn) |  |
| 55 | CCCCCCOCC(COP(=O)(O)O)OCCCCCC (stereo not drawn) |  |
| 45 | CCCCCCOCC(CC(F)(F)P(=O)(O)O)OCCCCCC (stereo not drawn) |  |
| 53 | CCCCCCOCC(COP(=O)(O)OC)OCCCCCC (stereo not drawn) |  |
| 2000 | O[C@H]1[C@@H](O)[C@@H](O)[C@@H](O)[C@@H](O)[C@@H]1O |  |
| 3 | O=C1C(O)C(O)C(O)C(O)C1O (racemic) |  |
| 235 | CCCCCOCC(COP(=O)(O)OC)OCCCCC (stereo not drawn) |  |
| 34 | CCCCCCOCC(CC(F)(F)P(=O)(O)OC1C(O)C(O)C(O)C(O)C1O)OCCCCCC (stereo not drawn) |  |
| 135000 | O=P1(O)OC2C(O)C(O)C(O)C(O)C2O1 (stereo not drawn) |  |
| > 50000 | O[C@@H]1[C@H](O)[C@@H](O)[C@@H](O)[C@@]2(CO2)[C@@H]1O |  |
| 56 | O=P(O)(O)OC1C(O)C(O)C(O)C(O)C1O (stereo in doubt; form 2) |  |
|  | O=P(O)(O)OC1C(O)C(O)C(O)C(O)C1O (stereo in doubt; form 1) [listing 2 of 2 here] | Activity (Bacillus cereus [2]): 69%; Activity (Bacillus cereus [3]; 16.0 mM, in the assay text read “16.0 mM” for “40.0 mM”): 56% |
| 18 | CCCCCCOCC(CCP(=O)(O)OC1C(O)C(O)C(O)C(O)C1O)OCCCCCC (stereo not drawn) | Activity (Bacillus cereus [2]): 25%; Activity (Bacillus cereus [3]; 0.25 mM, in the assay text read “0.25 mM” for “40.0 mM”): 100% |
| 12 | CCCCCCCCOCC(COP(=O)(O)OC)OCCCCCCCC (stereo not drawn) | Activity (Bacillus cereus [2]): 14%; Activity (Bacillus cereus [3]; 0.17 mM, in the assay text read “0.17 mM” for “40.0 mM”): 102% |
| 133 | O=C1C(O)C(O)C(O)C(O)C1O (stereo in doubt) |  |
